IDH1 mut inh: inhibitors of IDH1 R132H reductase, primary screen, biochemical, plate reader, single point. Isocitrate dehydrogenase [NADP] cytoplasmic (Homo sapiens), O75874. diaphorase/resazurin fluorescence, 60 min. inhibition, % at 10 µM. hit rate 0.18% among 70,000. AID 624101, 2012; in the data active means inhibition above about 34%;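 further: 0% = DMSO and 100% = no enzyme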
Target sequence (O75874 whole entry R132H): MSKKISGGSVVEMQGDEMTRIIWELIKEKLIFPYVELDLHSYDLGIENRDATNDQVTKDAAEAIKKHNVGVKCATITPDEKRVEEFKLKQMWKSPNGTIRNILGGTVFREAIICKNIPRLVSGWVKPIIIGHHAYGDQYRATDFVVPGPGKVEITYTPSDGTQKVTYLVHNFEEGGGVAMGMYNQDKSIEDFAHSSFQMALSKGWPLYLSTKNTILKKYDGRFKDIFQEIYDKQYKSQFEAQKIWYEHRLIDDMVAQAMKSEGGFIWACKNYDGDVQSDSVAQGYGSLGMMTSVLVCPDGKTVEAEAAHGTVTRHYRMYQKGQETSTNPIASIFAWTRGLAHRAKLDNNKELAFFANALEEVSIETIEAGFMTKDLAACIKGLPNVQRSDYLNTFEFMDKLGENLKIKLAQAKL
Pf Dd2 growth: P. falciparum Dd2 growth inhibitors, primary screen, SYBR Green fluorescence, single dose replicates; activity change, % at 10 µM; hit rate 2.3% among 94,000; 72 h; stronger effect = lower value; AID 1159554, 2015; in the data active means activity change below about -80%
KDM4C inh: inhibitors of GASC-1 (KDM4C) histone demethylase, primary screen, biochemical, single concentration HTS; Lysine-specific demethylase 4C (Homo sapiens), Q9H3R0; GST-KDM4C 2-372, H3K9me3 peptide, LANCE TR-FRET; inhibition, % at 12.5 µM; hit rate 0.15% among 96,000; AID 720574, 2013;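 active means mean replicate inhibition above about 25%, with at least 55% of replicates also reaching it, limit read from the data, passing the limit was not always enough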
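material = GST-tagged GASC-1 (JMJD2C) catalytic fragment, aa 2-372 | amount = enzyme final amount 10 nM | medium = HEPES buffer, pH 7.5, plus ascorbate | also added = H3K9me3 peptide substrate, Fe(II), 2-oxoglutarate | dosing = single dose | times = 30 min demethylation and 1 h detection at room temperature | detection = LANCE TR-FRET | read-out basis = Fall in 671/618 emission ratio as inhibition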
Tcruzi prolif: T. cruzi intracellular proliferation inhibitors, primary screen, cell-based, beta-gal Tulahuen parasites, NIH3T3 host, luminescence; AID 624255, 2012; T. cruzi beta-gal in NIH3T3, GalScreen luminescence, 90 h; hit rate 5.9% among 77,000; inhibition, % at 8.34 µM;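 active means mean inhibition above about 93%, with at least 55% of replicates each passing it, limit read from the data, passing the limit was not always enough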
Starred values were filed as active, the others as inactive; · = no result shown. A selection: hits, their analogues and other compounds. The true share with any hit is near 5.8%.

SMILES | IDH1 mut inh | Pf Dd2 growth | KDM4C inh | Tcruzi prolif
C[C@H]1CN([C@@H](C)CO)C(=O)c2c(c3ccccc3n2C)-c2ccccc2CO[C@H]1CN(C)S(=O)(=O)c1ccc([N+](=O)[O-])cc1 | · | -89.2* | 6.5 | ·
O=C(c1ccccn1)N1CC[C@H]2[C@H](CO)Nc3ccc(-c4cccc(F)c4)cc3[C@H]21 | · | -11.2 | -0.3 | 27.4
COc1ccc(CN(C)C[C@@H]2Oc3c(NC(=O)CCCCCC(=O)Nc4ccccc4N)cccc3C(=O)N([C@H](C)CO)C[C@H]2C)cc1 | · | -89.9* | 0.3 | ·
C[C@@H]1CCCCO[C@H](CN(C)Cc2ccncc2)[C@H](C)CN([C@H](C)CO)C(=O)c2cc(NC(=O)C3CCCCC3)ccc2O1 | · | · | -0.7 | 22.3
Cc1cccc(-c2ccc([C@@H]3[C@@H](CO)N4CCCCN(C(=O)c5ccncc5)C[C@@H]34)cc2)c1 | · | 12.6 | -0.8 | 57.9
C[C@@H]1CN([C@H](C)CO)C(=O)c2cc(C#CCc3ccccc3)cnc2O[C@H]1CN(C)C(=O)C1CCCCC1 | 1.9 | -82.8* | 0.2 | 105.5
O=C(CSc1nnnn1-c1ccc(F)cc1F)Nc1ccc2c(c1)OCCO2 | 0.2 | · | · | ·
COc1ccc2c3c([nH]c2c1)[C@H](CO)N(Cc1cc(F)ccc1F)CC31CN(C(=O)C2CCC2)C1 | · | -87.5* | 0.1 | ·
CCCN(C)C[C@@H]1Oc2cc(C#Cc3cccnc3)ccc2S(=O)(=O)N([C@@H](C)CO)C[C@H]1C | 2.0 | -88.6* | -1.8 | 61.5
COc1ccc(NC(=O)Nc2cccc3c2O[C@H](CN(C)Cc2ccc(Cl)c(Cl)c2)[C@H](C)CN([C@H](C)CO)C3=O)cc1 | · | -21.9 | 0.2 | 37.4
CC(C)CC#Cc1cnc2c(c1)C(=O)N([C@@H](C)CO)C[C@H](C)[C@@H](CN(C)Cc1ccc3c(c1)OCO3)O2 | -0.8 | -29.3 | 1.9 | 82.0
C[C@@H]1CN([C@@H](C)CO)C(=O)Cc2cc(NC(=O)Nc3ccc4c(c3)OCO4)ccc2O[C@H]1CN(C)Cc1ccc2c(c1)OCO2 | -10.5 | -87.3* | 1.8 | 69.9
COc1ccc2c3c(n(C)c2c1)[C@@H](CO)N(C(=O)Nc1ccc(F)cc1)CC31CN(C(=O)c2ccccc2F)C1 | · | -91.8* | -4.5 | ·
C[C@@H]1CN([C@@H](C)CO)C(=O)Cc2cc(NC(=O)Nc3ccc(F)cc3)ccc2O[C@@H]1CN(C)Cc1ccncc1 | 18.0 | -9.0 | · | 76.2
CC(C)NC(=O)N1[C@H](CO)[C@@H](c2ccccc2)C12CN(Cc1ccc(Cl)cc1)C2 | · | -87.5* | -0.9 | ·
COc1ccc(NC(=O)Nc2ccc3c(c2)C(=O)N([C@H](C)CO)C[C@@H](C)[C@@H](CN(C)C(=O)Nc2ccc4c(c2)OCO4)OCCCC[C@@H](C)O3)cc1 | · | -90.3* | -0.5 | 68.9
C[C@H]1CCCCO[C@@H](CN(C)Cc2ccc(C(F)(F)F)cc2)[C@@H](C)CN([C@@H](C)CO)C(=O)c2cc(NC(=O)CCCN(C)C)ccc2O1 | -3.5 | -85.1* | 2.5 | 72.7
O=C(CN1C(=O)c2cccc3cccc1c23)Nc1ccccc1C(=O)N1CCOCC1 | 0.1 | · | · | ·
COc1ccc(NC(=O)Nc2ccc3c(c2)C(=O)N([C@@H](C)CO)C[C@@H](C)[C@H](CN(C)C(=O)Nc2ccc4c(c2)OCO4)OCCCC[C@@H](C)O3)cc1 | · | -0.4 | 0.0 | 40.0
O=C(Nc1ccc(Cl)cc1)N[C@H]1CC[C@H](CCNC(=O)c2ccccc2F)O[C@H]1CO | 43.3* | 14.5 | 39.7* | -53.0
C[C@H](CO)N1C[C@H](C)[C@@H](CN(C)C(=O)C2CCC2)Oc2ncc(/C=C/c3ccccc3)cc2C1=O | -0.4 | -64.4 | -0.4 | 59.5
COc1ccc2c3c([nH]c2c1)[C@H](CO)N(Cc1cc(F)ccc1F)CC31CCN(C(=O)C2CCC2)CC1 | · | -88.4* | 3.0 | ·
C[C@H]1CN([C@@H](C)CO)S(=O)(=O)c2ccc(/C=C/c3ccccc3)cc2O[C@@H]1CN(C)C | -2.6 | -30.8 | -2.7 | 94.8
COc1ccc2c3c([nH]c2c1)[C@@H](CO)N(Cc1ccccc1F)CC31CN(C(=O)C2CCC2)C1 | · | -92.4* | -2.0 | ·
CCC(=O)N1CCCCN2[C@H](CO)[C@@H](c3ccc(/C=C/c4ccccc4)cc3)[C@@H]2C1 | · | 7.9 | -1.3 | 62.6
SMILES | IDH1 mut inh | Pf Dd2 growth | KDM4C inh | Tcruzi prolif
C[C@H]1CN([C@@H](C)CO)C(=O)c2ccccc2-c2ccccc2CO[C@H]1CN(C)S(=O)(=O)c1ccc(Cl)cc1 | · | -82.8* | 0.6 | 51.1
CCc1ccc(OCC(=O)Nc2cccnc2)c(Br)c1 | 3.8 | · | · | ·
CCCC#Cc1ccc([C@H]2[C@@H](CO)N3CCCCN(Cc4ccncc4)C[C@H]23)cc1 | · | -70.8 | 1.7 | 49.3
C[C@@H]1CN([C@@H](C)CO)C(=O)c2cc(NS(=O)(=O)c3ccc(F)cc3)ccc2O[C@H]1CN(C)Cc1ccc(C(=O)Nc2ccccc2N)cc1 | 0.2 | -84.5* | 0.5 | ·
O=C(CNS(=O)(=O)c1ccccc1)Nc1ccc(Br)cc1F | -0.2 | · | · | ·
C[C@@H]1CCCCO[C@@H](CN(C)S(=O)(=O)c2ccccc2)[C@@H](C)CN([C@H](C)CO)C(=O)c2cc(NC(=O)Nc3ccc(F)cc3)ccc2O1 | · | -71.3 | 0.6 | 86.8
COC(=O)N(C)C[C@@H]1OCc2cn(nn2)CCCC(=O)N([C@H](C)CO)C[C@H]1C | 1.0 | -16.9 | · | -249.8
CC1(C(=O)c2ccccc2)C2c3c(ccc4ccccc34)OC(=O)C21C(=O)c1ccco1 (stereo unspecified) | 1.8 | · | · | ·
CCS(=O)(=O)N1CCCCN2[C@H](C1)[C@@H](c1ccc(C#Cc3ccccc3OC)cc1)[C@@H]2CO | · | -82.3* | -3.9 | 86.1
CC1=C(C#N)C(C(F)(F)F)(C(F)(F)F)N=C(c2ccncc2)N1 | 8.3 | · | · | ·
COc1ccc(S(=O)(=O)N(C)C[C@H]2OCCCC[C@H](C)Oc3ccc(NC(=O)c4ccccc4)cc3C(=O)N([C@H](C)CO)C[C@H]2C)cc1 | · | -87.4* | 0.2 | 57.0
CCC(=O)N1CC2(C1)CN(Cc1cccc(Cl)c1)[C@H](CO)c1[nH]c3cc(OC)ccc3c12 | · | -89.1* | · | ·
C[C@@H]1CN([C@H](C)CO)C(=O)c2cc(NS(C)(=O)=O)ccc2O[C@@H](C)CCCCO[C@@H]1CN(C)Cc1ccc(C(F)(F)F)cc1 | -2.9 | -51.8 | -0.7 | 67.3
C[C@@H]1CN([C@H](C)CO)S(=O)(=O)c2ccc(C#CCN(C)C)cc2O[C@@H]1CN(C)Cc1ccccc1 | -0.1 | -32.1 | 6.6 | 58.7
COCC(=O)N1[C@@H](C#N)[C@H](c2ccccc2-c2ccccc2)[C@@H]1CO | · | -86.2* | 0.1 | ·
CCn1c(SCC(=O)c2ccc(OC)cc2)nnc1-c1ccc(C)cc1 | -0.2 | · | · | ·
COc1ccc(NC(=O)CSc2nc3c(c(C(F)(F)F)c2C#N)CCC3)c(OC)c1 | 0.1 | · | · | ·
COc1ccc(S(=O)(=O)Nc2ccc3c(c2)C(=O)N([C@@H](C)CO)C[C@@H](C)[C@@H](CN(C)S(=O)(=O)c2ccc(F)cc2)OCCCC[C@H](C)O3)cc1 | · | -62.6 | -1.4 | 44.5
COc1ccc(C)cc1N(CC(=O)Nc1cccc(Cl)c1Cl)S(C)(=O)=O | 0.2 | · | · | ·
COc1cccc(-c2cnc3c(c2)C(=O)N([C@H](C)CO)C[C@H](C)[C@H](CN(C)Cc2ccccc2)O3)c1 | -1.6 | -0.9 | -1.2 | 15.6
CC(C)NC(=O)N1[C@@H](CO)[C@@H](c2ccccc2)C12CN(Cc1ccccc1)C2 | · | -50.5 | -1.6 | ·
C[C@@H]1CN([C@@H](C)CO)C(=O)c2cccc(NC(=O)c3ccncc3)c2O[C@@H]1CN(C)Cc1ccccc1 | · | 2.8 | -0.3 | 45.0
COCC(=O)N1[C@H](C#N)[C@@H](c2ccccc2-c2ccccc2)[C@H]1CO | · | -92.8* | -0.5 | ·

High-throughput results (PubChem)
